Measurements: ChEMBL document CHEMBL3792328, “Diketopiperazines from Costa Rican endolichenic fungus Colpoma sp. CR1465A” (2016)

Tests used:
Type in all cases: functional
Bacillus spizizenii = test: Antibacterial activity against Bacillus subtilis ATCC 6633 after 12 hrs by broth-dilution method; settings: ATCC 6633, 12 h
Summary of the method: (§1)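 Standardized ATCC strains were tested in triplicate by broth dilution. The panel comprised Gram-negative E. coli, Gram-positive B. subtilis and S. aureus, and the yeasts S. cerevisiae and C. albicans. Minimum inhibitory concentration was determined for the growth-inhibition lines. Minimum fungicidal concentration was determined for the fungicidal yeast lines.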

Escherichia coli = test: Antibacterial activity against Escherichia coli ATCC 25922 after 12 hrs by broth-dilution method; settings: ATCC 25922, 12 h; summary of the method: as §1
Staphylococcus aureus = test: Antibacterial activity against Staphylococcus aureus BAA-2313 after 12 hrs by broth-dilution method; settings: BAA-2313, 12 h; summary of the method: as §1
Saccharomyces cerevisiae [1] = test: Fungicidal activity against Saccharomyces cerevisiae ATCC 9763 after 48 hrs by broth-dilution method; settings: ATCC 9763, 48 h, read-out: MFC99.9; summary of the method: as §1
Saccharomyces cerevisiae [2] = test: Antifungal activity against Saccharomyces cerevisiae ATCC 9763 after 12 hrs by broth-dilution method; settings: ATCC 9763, 12 h; summary of the method: as §1
Candida albicans [3] = test: Fungicidal activity against Candida albicans ATCC 10231 after 48 hrs by broth-dilution method; settings: ATCC 10231, 48 h, read-out: MFC99.9; summary of the method: as §1
Candida albicans [4] = test: Antifungal activity against Candida albicans ATCC 10231 after 12 hrs by broth-dilution method; settings: ATCC 10231, 12 h; summary of the method: as §1

MIC (Bacillus spizizenii) [µg/mL] | MIC (Escherichia coli) [µg/mL] | MIC (Staphylococcus aureus) [µg/mL] | MIC (Saccharomyces cerevisiae [2]) [µg/mL] | MIC (Candida albicans [4]) [µg/mL] | SMILES | MFC (Saccharomyces cerevisiae [1]) [µg/mL] | MFC (Candida albicans [3]) [µg/mL]
> 200 | > 200 | > 200 | > 200 | > 200 | C[C@@H]1NC(=O)[C@@H]2CCCN2C1=O | > 200 | > 200
> 200 | > 200 | > 200 | > 200 | > 200 | O=C(O)C[C@@H]1NC(=O)[C@@H]2CCCN2C1=O | > 200 | > 200
> 200 | > 200 | > 200 | > 200 | > 200 | O=C1NCC(=O)N2CCC[C@H]12 | > 200 | > 200
> 200 | > 200 | > 200 | > 200 | > 200 | O=C(O)CC[C@H]1NC(=O)[C@@H]2CCCN2C1=O | > 200 | > 200
> 200 | > 200 | > 200 | > 200 | > 200 | O=C1[C@@H]2CCCN2C(=O)[C@H]2C[C@H](O)CN12 | > 200 | > 200
> 200 | > 200 | > 200 | > 200 | > 200 | C[C@H]1NC(=O)[C@@H]2CCCN2C1=O | > 200 | > 200
> 200 | > 200 | > 200 | > 200 | > 200 | O=C(O)CC[C@H]1NC(=O)[C@H]2CCCN2C1=O | > 200 | > 200
> 200 | > 200 | > 200 | > 200 | > 200 | C[C@@H](O)[C@H]1NC(=O)[C@@H]2CCCN2C1=O | > 200 | > 200
